# KCNK9 block: inhibitors of human KCNK9 two-pore domain potassium channel. B-score at 10 µM. 310,000 compounds, 1.2% hits. HEK293 KCNK9, FluxOR thallium flux fluorescence; active compounds read low. AID 488922;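 active = ratio B-score over 3 SD below the library mean, with starting fluorescence within 5 SD of its mean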;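 note: negative B-score means less thallium flux so channel inhibition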
# Target sequence (Q9NPC2 whole entry, looked up, the tested form may be a part): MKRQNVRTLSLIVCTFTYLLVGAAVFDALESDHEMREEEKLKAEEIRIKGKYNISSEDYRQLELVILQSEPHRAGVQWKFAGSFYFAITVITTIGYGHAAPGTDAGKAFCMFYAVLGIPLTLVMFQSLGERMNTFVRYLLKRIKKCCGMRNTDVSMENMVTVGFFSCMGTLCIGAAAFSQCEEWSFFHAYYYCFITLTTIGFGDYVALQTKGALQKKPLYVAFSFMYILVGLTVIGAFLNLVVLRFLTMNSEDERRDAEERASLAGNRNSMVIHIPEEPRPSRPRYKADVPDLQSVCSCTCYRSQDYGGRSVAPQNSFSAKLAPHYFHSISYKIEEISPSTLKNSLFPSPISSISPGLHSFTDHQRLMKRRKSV
# KCNQ1 pot: potentiators or activators of human KCNQ1 potassium channel; P51787; CHO-K1 KCNQ1, thallium flux FluxOR fluorescence; active compounds read high; B-score at 10 µM; 310,000 compounds, 0.35% hits; AID 2648;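 active = fluorescence ratio B-score, a plate-corrected score, at least three library SD, with initial intensity B-score within 5 SD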
#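 Medium – assay buffer, equal DMSO in all wells · Material – CHO-K1 cell line with stable KCNQ1 potassium channel expression · Signal – kinetic FluxOR thallium fluorescence, 10-s 1-Hz baseline, 110-s post-stimulus read · Compound – single concentration per compound, DMSO matched to controls · Schedule – 37 °C overnight plating, 90-min dark dye load, 20-min compound pretreatment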
# KCNQ1 inh: inhibitors of human KCNQ1 potassium channel | CHO-K1 KCNQ1, FluxOR thallium flux fluorescence; active compounds read high | B-score at 10 µM | 310,000 compounds, 1.3% hits | AID 2642;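 active = compounds whose thallium flux B-score, printed positive for inhibition, exceeds three library SD while starting fluorescence stays within three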;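 note: channel opened by potassium depolarization with thallium stimulus after 20 min compound exposure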
# hERG protect: hERG (human) protection from proarrhythmic block; Q12809; CHO-hERG, FluxOR thallium flux, dofetilide IC70 present; activation (rescue from dofetilide block), less the hit threshold, % at 10 µM; 310,000 compounds, 0.51% hits; AID 1511;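 active = activation above the mean of controls blocked by dofetilide plus 5 SD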;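 note: thallium influx through hERG after potassium depolarization seen as dye fluorescence rise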
# Kir21 inh: Kir2.1 (mouse) channel inhibition; AID 1672; P35561; HEK293-Kir2.1, FluxOR thallium flux fluorescence; active compounds read low; B-score at 10 µM; 310,000 compounds, 0.85% hits;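 active = fluorescence ratio B-score at or below minus 3 SD of library scores, with starting-brightness B-score within 2 SD, cut at about -4.2 in these data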;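 note: channel flux triggered by added potassium and thallium sulfate stimulus; B-score of peak minus minimum fluorescence over baseline after thallium stimulus; more negative B-score means stronger Kir2.1 block with less thallium influx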
# KCNK3 block: human KCNK3 channel inhibition, primary screen; CHO-KCNK3 thallium flux, FluxOR fluorescence; active compounds read low; 340,000 compounds, 0.84% hits; B-score at 10 µM;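 active = B-score under library mean minus 4 SD, starting fluorescence ratio at most library mean plus 5 SD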;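 note: more negative B-score means stronger inhibition of thallium flux through KCNK3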
# KCNQ1 inh valid: reconfirmed blocker of the human KCNQ1 potassium channel | shares compounds with KCNQ1 inh | KCNQ1 cell line, FluxOR thallium flux fluorescence | inhibition, % at 10 µM | 1,600 compounds, 93% hits;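 active = primary screen active, with duplicate mean exceeding buffer control mean plus 3 SD of buffer wells, cut at about 28% in these data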;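 note: 0% = buffer control ratio and 100% = XE991 inhibitor control ratio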
# CHO KCNQ1 ctr: counter-screen for KCNQ1 inhibitors: effect in parental CHO cells; shares compounds with KCNQ1 inh; parental CHO-K1, FluxOR thallium flux fluorescence ratio; active compounds read low; zero means no signal rise above baseline; fluorescence ratio (Tl flux) at 10 µM; 1,600 compounds, 21% hits; AID 588366;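 active = mean of duplicate thallium-flux fluorescence ratios in parental host cells more than 5 SD below the buffer control mean, cut at about 0.38 in these data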;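 note: ratio is peak minus minimum fluorescence divided by baseline fluorescence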
# KCNQ1 APC inh: confirmation of human KCNQ1 potassium channel inhibitors by electrophysiology | shares compounds with KCNQ1 inh | KCNQ1-CHO cells, automated patch clamp current | calls only at 10 µM | 490 compounds, 20% hits;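 active = KCNQ1 current drop exceeding 3 SD of negative control wells, seen in both duplicate runs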;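 note: steady state current during a 2 s step from -80 to +40 mV; negative values mean current inhibition and positive values mean potentiation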
# KCNQ2 spec: rat KCNQ2 inhibition in KCNQ1 inhibitor specificity screen. shares compounds with KCNQ1 inh. KCNQ2 cells, FluxOR thallium flux fluorescence. inhibition, % at 10 µM. 1,600 compounds, 71% hits. AID 651746;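 active = mean percent inhibition of the KCNQ2 thallium signal more than 5 SD above the buffer-only control wells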;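 note: KCNQ2 expressed in CHO cells; 0% = buffer control wells and 100% = XE-991 inhibitor control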
# KCNQ1 KCNE1 spec: human KCNQ1/KCNE1 inhibition in KCNQ1 specificity screen | shares compounds with KCNQ1 inh | inhibition, % at 10 µM | AID 652147 | KCNQ1/KCNE1 cells, FluxOR thallium flux fluorescence | 1,600 compounds, 77% hits;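 active = mean percent inhibition of duplicate wells above the buffer-only control mean plus 3 SD of those controls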;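 note: 0% = buffer only wells and 100% = XE-991 inhibitor control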
# * marks the source's active call; other numbers are inactive results; i = inactive; x = not tested or not shown; + = active, no number. Sampled rows, rich in hits. Any-hit rate of the full collection: about 3.8%.
SMILES,KCNK9 block,KCNQ1 pot,KCNQ1 inh,hERG protect,Kir21 inh,KCNK3 block,KCNQ1 inh valid,CHO KCNQ1 ctr,KCNQ2 spec,KCNQ1 KCNE1 spec,others
CC1CCCN(S(=O)(=O)c2ccc3[nH]c4c(c3c2)CCCC4)C1 (stereo unspecified),i,i,12*,-5,0.13,i,104*,0.43,99%*,130%*,KCNQ1 APC inh=i
COCCn1c(=N)c(C(=O)NCc2ccco2)cc2c(=O)n3cc(C)ccc3nc21,i,i,i,-23,-1.3,i,x,x,x,x,
Cc1c(NS(=O)(=O)CC23CCC(CC2=O)C3(C)C)c(=O)n(-c2ccccc2)n1C (stereo unspecified),i,i,i,-19,-2,i,x,x,x,x,
O=C(Nc1ccncc1)Nc1ccc(Cl)cc1,i,i,7*,-16,0.37,i,28*,0.54,i,i,
Cc1ccc([N+](=O)[O-])cc1N1C(=O)CS/C1=N\NC(=O)c1cccnc1,i,i,i,-9,0.31,i,x,x,x,x,
Cc1ccc(O)c(NC(=O)CSc2n[nH]c(C)c2[N+](=O)[O-])c1,i,i,i,-3,-0.64,i,x,x,x,x,
CC(=O)c1ccc(OC(=O)COc2ccccc2)cc1,i,i,i,-3,1.2,i,x,x,x,x,
O=C(CN(c1ccc(Cl)c(Cl)c1)S(=O)(=O)c1ccccc1)N1CCc2ccccc2C1,i,i,6*,-6,-1.8,i,56*,0.34*,119%*,96%*,
O=C(Cc1cccs1)Nc1ccc(-c2nnc(-c3ccccc3)o2)cc1,i,i,i,-1,0,i,x,x,x,x,
O=C(Nc1ccccc1)Nc1cc(Cl)cc(Cl)c1,i,i,10*,-14,0.34,i,28*,0.52,78%*,i,
CC(C)C(=O)Nc1ncc(C(F)(F)F)cc1Cl,i,i,i,-8,1.3,i,x,x,x,x,
Cc1[nH]n(-c2ncc(-c3ccccc3)s2)c(=O)c1C(c1ccc(Cl)cc1)C(C#N)C#N (stereo unspecified),i,i,7*,-15,-2.9,i,45*,0.42,i,69%*,
CCCSc1nsc(NC(=O)Nc2ccc(F)cc2F)n1,i,i,11*,-4,2.3,i,58*,0.54,i,i,
CCOc1nc(Nc2ccc(OC)c(Cl)c2)nc(N2CCN(c3ccc(OC)cc3)CC2)n1,i,i,7*,-11,-1,i,114*,0.48,79%*,144%*,KCNQ1 APC inh=i
COc1ccccc1CC(Cc1nc2ccccc2[nH]1)c1nc2ccccc2[nH]1 (stereo unspecified),i,i,8*,-18,0.81,i,47*,0.42,69%*,46%*,
COc1cc(CN(C)C(=O)C(=O)c2c[nH]c3ccccc23)ccc1O,x,x,x,x,x,i,x,x,x,x,
CCOC(=O)C1CCN(c2c(C(=O)c3ccccc3)cnc3ccc(Cl)cc23)CC1,i,i,6*,-11,0.16,i,154*,0.41,134%*,92%*,KCNQ1 APC inh=i
c1ccc(-c2nc(N3CCOCC3)sc2-c2ccccc2)cc1,i,i,8*,-7,1.2,i,99*,0.41,100%*,162%*,KCNQ1 APC inh=i
CCC(C)OC(=O)C1=C(C)NC(=O)NC1c1ccc(F)cc1 (stereo unspecified),i,i,i,-3,1,i,x,x,x,x,
COc1ccc(OCCSc2ncccn2)cc1,i,i,i,-7,-0.8,i,x,x,x,x,
Cc1nn(C)c(Oc2ccc(Cl)cc2)c1C(=O)O,i,i,i,-15,-0.15,i,x,x,x,x,
O=C(Nc1ccc(F)cc1)C(NC1CCCCC1)c1ccccc1 (stereo unspecified),i,i,7*,-5,0.03,i,76*,0.48,65%*,105%*,
O=C(Nc1ccccc1Oc1ccccc1)C1CCCC1,i,i,i,2,1,i,x,x,x,x,
COc1ccc(NC(=S)Nc2cccc(C(F)(F)F)c2)c(C)c1,i,i,8*,-5,0,i,99*,0.49,100%*,60%*,KCNQ1 APC inh=i
Cc1ccc(NC(=O)C(c2ccc(Cl)cc2Cl)N2CCCC2)cc1 (stereo unspecified),-7.1*,i,8*,-9,0.75,i,92*,0.38,i,152%*,KCNQ1 APC inh=+
SMILES,KCNK9 block,KCNQ1 pot,KCNQ1 inh,hERG protect,Kir21 inh,KCNK3 block,KCNQ1 inh valid,CHO KCNQ1 ctr,KCNQ2 spec,KCNQ1 KCNE1 spec,others
Cc1ccc(OCCSc2cc(C)nc(N)n2)cc1,i,i,i,-8,-0.1,i,x,x,x,x,
O=C(NNC(=O)c1cccnc1)Nc1ccc([N+](=O)[O-])cc1,i,i,i,-8,-0.66,i,x,x,x,x,
Cn1ncc([N+](=O)[O-])c1C(=O)Nc1cccc2ccccc12,i,i,i,-4,1.2,i,x,x,x,x,
c1ccc(-c2csc3ncnc(NCC4COc5ccccc5O4)c23)cc1 (stereo unspecified),i,i,9*,-11,0.76,i,151*,0.35*,132%*,+,
CCSc1nsc(NC(=O)Nc2cccc(F)c2)n1,i,i,8*,-14,-0.52,i,52*,0.55,i,i,
C=CCn1c(=S)[nH]c2ccccc2c1=O,x,x,x,x,x,i,x,x,x,x,
O=C(Nc1cc(Cl)cc(Cl)c1)C(c1ccccc1)N1CCCCC1 (stereo unspecified),i,i,8*,-8,0.57,i,120*,0.36*,122%*,114%*,
Cc1noc(NC(=O)c2ccccc2Cl)c1C#N,i,i,i,-2,0.29,i,x,x,x,x,
Cc1nn(C)cc1/C=N/NC(=O)C1(O)c2ccccc2-c2ccccc21,i,i,i,-3,-0.07,i,x,x,x,x,

# Bioassay records (PubChem BioAssay)
